Values belong to the molecule of their own block, whether it stands above or below them. Numbered stars: 1 amine (or outer) side, 2 acyl side, 3 side chain; on linkers, the order of the positions; unused ones are H or OH. Bridge positions count the residues as written; N and C are the ends. Side chains are listed from the residue outwards. Ends that are not written are not given here. Peptide text beside a SMILES is read from it. * marks the point of attachment. X1 = CC(=NO)C(C)(C)NCCC(CCNC(C)(C)C(C)=NO)CCN*; Glutaryl = O=C(CCCC(=O)[*:2])[*:1]
Tests used:
[1] = system: extracellular domain of human Met; conditions: fluorescence polarization; cited from earlier work
[2] = system: tumor responses to Met-targeted therapeutics; conditions: ref [19],[26],[47],[48], cited from earlier work
[3] = system: MKN-45 xenografts; test: Longitudinal [^99mTc]-Met peptide SPECT imaging during PHA 665752 treatment; assay type: in vivo, athymic female nude mice (human MKN-45 tumor); conditions: for decrease in [^99mTc]-Met peptide tumor uptake (%ID/g) vs vehicle: PHA 665752 15 mg/kg i.p. daily
Procedure, shortened: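 Female nude mice carried s.c. MKN-45 xenografts, 30–50 mm³ at baseline. They received the Met TKI at 15 mg/kg i.p. in 5% DMSO:saline, or vehicle, daily for 3–4 weeks. SPECT/CT imaging was done 90 min after injection of ⁹⁹ᵐTc-labelled Met peptide, at baseline and then weekly. Tumour uptake was expressed as %ID/g normalised to a 20 g mouse. n = 9 per group; groups were compared by Welch t-test.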

[4] = system: MKN-45 xenografts; test: Tumor volume by 3D ultrasonography, [^99mTc]-Met peptide imaged cohort; assay type: in vivo, athymic female nude mice (human MKN-45 tumor); conditions: 15 mg/kg i.p. daily
Procedure, shortened: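 After each weekly SPECT/CT session in the daily-dosed MKN-45 cohort (Met TKI 15 mg/kg i.p.), 3D ultrasonography was run at 40 MHz with a 0.076 mm step size. Tumour volume was obtained with a parallel ROI algorithm and expressed as % increase from baseline. n = 9 per group; groups were compared by Welch t-test (p < .05).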

[5] = system: MKN-45 xenografts; test: Tumor weight and histologic grading; assay type: in vivo, athymic female nude mice (human MKN-45 tumor)
Procedure, shortened: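 SPECT-imaged MKN-45 mice, given the Met TKI daily i.p. or vehicle, were euthanised after the last imaging session at 3 weeks. Tumours were weighed (> 0.5 g counted) and formalin-fixed, paraffin-embedded sections were stained with H&E (necrosis, graded up to +4 severe) or ApopTag (apoptosis).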

[6] = system: shed Met; test: Plasma shed Met electrochemiluminescent immunoassay; assay type: in vivo, human Met in mouse xenograft plasma; conditions: for slope plasma shed Met/tumor mass: PHA-treated
Procedure, shortened: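 Blood was collected into EDTA tubes and centrifuged. Plasma was fast-frozen and stored at −70°C; samples from radiolabel-imaged mice were assayed after the radioactivity had decayed. Soluble Met ectodomain was measured by two-site electrochemiluminescent immunoassay with ruthenium-chelate-tagged detection antibody, against a recombinant Met ectodomain–IgG-Fc standard. Naive cohorts were sampled at 1–4 weeks, imaged cohorts at the end. Values were correlated with tumour mass by Spearman analysis, and slopes were given as ng/mL per g.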

[7] = system: MKN-45 xenografts; test: Longitudinal Cy5^⋆⋆-Met peptide fluorescence imaging during PHA 665752 treatment; assay type: in vivo, athymic female nude mice (human MKN-45 tumor); conditions: for decrease in Cy5^⋆⋆-Met fluorescent signal intensity in tumors vs vehicle: PHA 665752 5 days on/2 days off, n = 9, p < .05
[8] = system: MKN-45 xenografts; test: Tumor weight and histologic grading, Cy5^⋆⋆-Met peptide imaged cohort; assay type: in vivo, athymic female nude mice (human MKN-45 tumor); conditions: treated
Procedure, shortened: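 Fluorescence-imaged MKN-45 mice, given the Met TKI 5 days on/2 days off or vehicle, were euthanised after the last imaging session (18 or 25 days). Tumours were weighed (fraction > 0.5 g), fixed in 10% neutral-buffered formalin and paraffin-embedded. Sections were stained with H&E for necrosis and ApopTag for apoptosis, then graded. n = 9 per group.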

[9] = system: gastric carcinoma cells (including MKN-45 cells); conditions: cited from earlier work
[10] = system: human lung carcinoma cells; conditions: cited from earlier work
[11] = system: Met tyrosine kinase; conditions: cited from earlier work
[12] = system: Met (U87-MG cells); test: Saturation binding, U87-MG cells; parameters: species or system human
Procedure, shortened: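 U87-MG cells were grown in DMEM with 2 mM L-glutamine, 0.1 mM NEAA, 1 mM pyruvate and 10% FBS, then placed in tubes (0.2–1.0 × 10⁶ cells) on the assay day. Duplicates were incubated with 0.2–10 nM ⁹⁹ᵐTc-labelled Met peptide for 2 h at 4°C, with nonspecific binding defined by 10^−6.3 M unlabelled peptide. Pellets were washed twice with PBS and counted. MKN-45 cells were plated (0.2 × 10⁶/well) the day before and trypsinised for counting. Kd and Bmax came from one-site nonlinear fits.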

[13] = in vivo; parameters: species or system athymic female nude mice (human MKN-45 tumor); conditions: female, athymic nude (Ncr-nu/nu), mouse, iv, total radioactivity
[14] = system: MKN-45 xenografts; test: in vivo; parameters: species or system athymic female nude mice (human MKN-45 tumor)
[15] = in vivo; parameters: species or system athymic female nude mice (human SNU-16 tumor); conditions: female, athymic nude (Ncr-nu/nu), mouse, iv, total radioactivity
[16] = system: SNU-16 xenografts; test: in vivo; parameters: species or system athymic female nude mice (human SNU-16 tumor)
[17] = in vivo; parameters: species or system athymic female nude mice (human U87-MG tumor); conditions: female, athymic nude (Ncr-nu/nu), mouse, iv, total radioactivity
[18] = system: U87-MG xenografts; test: in vivo; parameters: species or system athymic female nude mice (human U87-MG tumor)
[19] = system: MKN-45 xenografts; assay type: in vivo, athymic female nude mice (human MKN-45 tumor); conditions: 60 minutes postinjection
[20] = system: MKN-45 xenografts; parameters: species or system athymic female nude mice (human MKN-45 tumor); conditions: in vivo
[21] = target: T1, hepatocyte growth factor tyrosine kinase receptor (Met) (human (endogenous in MKN-45 and U87-MG), UniProt P08581 25-1390); test: in vivo biodistribution with blocking
T1 sequence (P08581 25-1390): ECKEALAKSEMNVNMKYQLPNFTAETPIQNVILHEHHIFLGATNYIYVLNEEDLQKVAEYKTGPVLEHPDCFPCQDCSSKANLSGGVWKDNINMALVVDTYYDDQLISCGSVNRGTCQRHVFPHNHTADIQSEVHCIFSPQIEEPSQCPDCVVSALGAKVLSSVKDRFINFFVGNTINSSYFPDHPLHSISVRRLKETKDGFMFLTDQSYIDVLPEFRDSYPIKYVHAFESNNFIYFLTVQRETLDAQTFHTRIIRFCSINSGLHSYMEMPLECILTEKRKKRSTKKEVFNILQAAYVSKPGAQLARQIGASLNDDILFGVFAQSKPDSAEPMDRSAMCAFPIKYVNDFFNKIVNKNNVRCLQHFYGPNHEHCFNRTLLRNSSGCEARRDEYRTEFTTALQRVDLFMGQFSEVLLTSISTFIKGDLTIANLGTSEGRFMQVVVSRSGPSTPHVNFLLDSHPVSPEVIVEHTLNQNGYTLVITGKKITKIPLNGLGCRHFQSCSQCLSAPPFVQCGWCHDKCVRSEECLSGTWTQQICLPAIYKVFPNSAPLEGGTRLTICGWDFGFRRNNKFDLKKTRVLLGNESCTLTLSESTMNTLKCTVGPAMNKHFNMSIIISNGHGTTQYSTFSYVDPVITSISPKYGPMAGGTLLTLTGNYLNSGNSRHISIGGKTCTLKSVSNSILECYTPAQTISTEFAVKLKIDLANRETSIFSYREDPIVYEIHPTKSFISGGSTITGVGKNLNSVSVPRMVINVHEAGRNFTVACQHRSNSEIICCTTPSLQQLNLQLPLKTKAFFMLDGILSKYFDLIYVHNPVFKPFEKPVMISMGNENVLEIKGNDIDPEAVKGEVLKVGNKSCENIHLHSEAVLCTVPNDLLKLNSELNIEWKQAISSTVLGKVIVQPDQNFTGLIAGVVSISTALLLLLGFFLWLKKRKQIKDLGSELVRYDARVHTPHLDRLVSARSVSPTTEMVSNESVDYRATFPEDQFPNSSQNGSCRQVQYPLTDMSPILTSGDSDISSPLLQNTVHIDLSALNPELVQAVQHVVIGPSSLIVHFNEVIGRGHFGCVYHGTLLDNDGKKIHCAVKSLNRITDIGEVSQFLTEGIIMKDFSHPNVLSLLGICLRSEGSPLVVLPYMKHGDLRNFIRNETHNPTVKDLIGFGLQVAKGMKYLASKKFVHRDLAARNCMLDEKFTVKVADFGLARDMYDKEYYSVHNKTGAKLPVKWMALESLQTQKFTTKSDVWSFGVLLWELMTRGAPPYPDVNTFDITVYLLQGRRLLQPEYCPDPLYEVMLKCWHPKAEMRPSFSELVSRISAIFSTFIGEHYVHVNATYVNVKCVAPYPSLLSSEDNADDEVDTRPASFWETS

[22] = target: T1, hepatocyte growth factor tyrosine …; test: radioligand binding

Molecule: Cys4–16, 6–14; Ac-Ala-Gly-Ser-Cys-Tyr-Cys-Ser-Gly-Pro-Pro-Arg-Phe-Glu-Cys-Trp-Cys-Tyr-Glu-Thr-Glu-Gly-Thr-Gly-Gly-Gly-Lys (bicyclic or more) [unlabeled Met peptide]
IC50 [1]: 90 nM

Molecule: Cc1cn([C@H]2C[C@H]([18F])[C@@H](CO)O2)c(=O)[nH]c1=O [[^18F]FLT, [^18F]fluorothymidine]
PET detection of tumor response to crizotinib and BAY 853474 [2]: detected a robust tumor response

Molecule: Cc1[nH]c(/C=C2\C(=O)Nc3ccc(S(=O)(=O)Cc4c(Cl)cccc4Cl)cc32)c(C)c1C(=O)N1CCC[C@@H]1CN1CCCC1 [PHA 665752, (2R)-1-[[5-[(Z)-[5-[[(2,6-dichlorophenyl)methyl]sulfonyl]-1,2-dihydro-2-oxo-3H-indol-3-ylidene]methyl]-2,4-dimethyl-1H-pyrrol-3-yl]–carbonyl]-2-(1-pyrrolidinylmethyl) pyrrolidine]
tumor uptake of [^99mTc]-Met peptide after PHA 665752 ([3]; MKN-45 xenografts): significantly decreased as early as 1 week
decrease in [^99mTc]-Met peptide tumor uptake (%ID/g) vs vehicle ([3]; day 8, n = 9, p = .005): 43%
decrease in [^99mTc]-Met peptide tumor uptake (%ID/g) vs vehicle ([3]; day 21, n = 9, not significant): 25%
decrease in tumor volume vs vehicle ([4]; day 8, n = 9, not significant): 25%
decrease in tumor volume vs vehicle ([4]; day 21, n = 9, p = .016): 55%
tumors with moderately severe apoptosis ([5]; ApopTag, after 3 weeks PHA 665752): 22%
fraction of severely necrotic tumors ([5]; H&E, after 3 weeks PHA 665752 (vehicle also 78%)): 78%
fraction of tumors > 0.5 g ([5]; after 3 weeks PHA 665752): 44%
increase in plasma shed Met (ng/mL per g tumor) vs vehicle ([6]; 1, 2, and 3 to 4 weeks after treatment): ~ 2 fold
slope plasma shed Met/tumor mass ([6]; imaged xenografts, n = 7 (vehicle 43.7)): 77.7 (ng/mL)/(g)
slope plasma shed Met/tumor mass ([6]; nonimaged xenografts (vehicle 43.8)): 77.5 (ng/mL)/(g)
fluorescent signal intensity and tumor volume vs vehicle ([7]; 25 days, n = 6 treated, 5 vehicle): these decreases were not significant
decrease in Cy5^⋆⋆-Met fluorescent signal intensity in tumors vs vehicle ([7]; 11 days): 54%
decrease in Cy5^⋆⋆-Met fluorescent signal intensity in tumors vs vehicle ([7]; 18 days): 55%
tumors with minimal (1+) apoptosis ([8]; 18 or 25 days (vehicle 78%)): 33%
tumors > 0.5 g ([8]; 18 or 25 days (vehicle 89%)): 78%
drug resistance on prolonged exposure [9]: acquired drug resistance associated with increased levels of Met
extracellular Met expression [9]: extracellular Met expression appeared unchanged
inhibition of Met phosphorylation [9]: pronounced inhibition of Met phosphorylation
total surface Met expression [10]: total surface Met expression increased
tumorigenicity, apoptosis and necrosis [11]: reduction of tumorigenicity accompanied with increases in apoptosis and necrosis

Molecule: CC(=O)N[C@@H](C)C(=O)NCC(=O)N[C@@H](CO)C(=O)N[C@H]1CSSC[C@@H](C(=O)N[C@@H](Cc2ccc(O)cc2)C(=O)N[C@@H](CCC(=O)O)C(=O)N[C@H](C(=O)N[C@@H](CCC(=O)O)C(=O)NCC(=O)N[C@H](C(=O)NCC(=O)NCC(=O)NCC(=O)N[C@@H](CCCCNC(=O)CCCC(=O)NCCC(CCNC(C)(C)C(C)=NO)CCNC(C)(C)C(C)=NO)C(N)=O)[C@@H](C)O)[C@@H](C)O)NC(=O)[C@H](Cc2c[nH]c3ccccc23)NC(=O)[C@@H]2CSSC[C@H](NC(=O)[C@H](Cc3ccc(O)cc3)NC1=O)C(=O)N[C@@H](CO)C(=O)NCC(=O)N1CCC[C@H]1C(=O)N1CCC[C@H]1C(=O)N[C@@H](CCCNC(=N)N)C(=O)N[C@@H](Cc1ccccc1)C(=O)N[C@@H](CCC(=O)O)C(=O)N2 (some centres unmarked) [[^99mTc]-Met peptide, metal not drawn] (Ac-AGSCYCSGPPRFECWCYETEGTGGGK([Glutaryl-X1])-NH2; disulfide 4-16, 6-14; C-terminus assumed)
specific binding ([12]; U87-MG cells (low Met), 2 hours at 4°C): < 40%
Bmax U87-MG lower than MKN-45 ([12]; U87-MG vs MKN-45 cells): ~ 90 fold
tissue to tissue ratio at 0.5 h [13]: 9.8 ± 2.1
tissue to tissue ratio at 1 h [13]: 30.1 ± 3.3
tissue to tissue ratio at 2 h [13]: 49.6 ± 11.3
tissue to tissue ratio at 3 h [13]: 55.2 ± 13.4
clearance [14]: > 70%
kidney to muscle ratio exceeding tumor to muscle ratio [14]: 1.6-3 fold
primary route of excretion [14]: renal clearance as the primary route of excretion
tissue uptake at 0.5 h [15]: 4.59 ± 0.5 %ID/g
tissue uptake at 1 h [15]: 2.61 ± 0.82 %ID/g
tissue uptake at 2 h [15]: 1.3 ± 0.34 %ID/g
tumor to muscle ratio reduced vs MKN-45 [16]: 2-4 fold
uptake in nontarget tissues [16]: comparable to the MKN-45 xenografts
tissue uptake at 1 h [17]: 1.19 ± 0.11 %ID/g
tissue uptake at 2 h [17]: 0.71 ± 0.15 %ID/g
tissue uptake at 3 h [17]: 0.58 ± 0.09 %ID/g
tumor to muscle ratio reduced vs MKN-45 [18]: 10-16 fold
visualization of MKN-45 tumors [19]: clearly visualized at 60 minutes
effect on shed Met plasma concentrations ([6]; imaged vs nonimaged xenografts): does not appear to alter shed Met plasma concentrations
reduction in slope (%ID/g), larger vs smaller tumors [20]: 2-3 fold
slope (%ID/g) of total uptake per tumor vs tumor weight [20]: 4.2 %ID/g
IC50 [1]: ~200 nM

Molecule: OC[C@H]1OC(O)[C@H]([18F])[C@@H](O)[C@@H]1O (some centres unmarked) [[^18F]FDG, [^18F]fluorodeoxyglucose]
PET detection of tumor response to crizotinib ([2]; Met intracellular kinase inhibition): failed to detect tumor responses
PET detection of tumor response to CE-355621 ([2]; mAb targeting the Met extracellular domain): detected early tumor responses

percent decrease of tumor to muscle ratio of [^99mTc]-Met peptide [21]: 53%
Molecule: Ac-AGSCYCSGPPRFECWCYETEGTGGGK (disulfide 6-14, 4-16; also: trifluoroacetate salt) [unlabeled Met peptide (AH-111972 trifluoracetate salt [DX-1662])]

Kd [22]: 3.31 nM
Molecule: Ac-AGSCYCSGPPRFECWCYETEGTGGGK(cPn216) (disulfide 6-14, 4-16; also: 99mTc chelated by cPn216) [[^99mTc]-Met peptide (AH-113018)]
